# Activity calls are given as the source filed them. The rule behind the calls is not given here.
# What was measured:
# [1] = Inotropic activity at L type calcium channel in guinea pig left atrium assessed as decrease in tension; assay type: tissue-based; conditions: Cavia porcellus, Cardiac atrium
# Method in brief: (§1)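 Guinea-pig atria: left atrium driven at 1 Hz for inotropy, spontaneously beating right atrium for chronotropy. Increasing cumulative doses, readout is percent decrease. EC50 (inotropic) and EC30 (chronotropic) by Litchfield–Wilcoxon probit analysis on log concentration–response curves, n = 6–7. Not calculated when the maximum effect was below 50%.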
# Cavia porcellus [2] = species on record: Cavia porcellus; assay: Activity at L type calcium channel in K+ depolarized guinea pig longitudinal smooth muscle assessed as inhibition of calcium induced contraction at 5 uM; parameters: scale not given: the % may be the effect or the level left
# [3] = Activity at L type calcium channel in K+ depolarized guinea pig longitudinal smooth muscle assessed as inhibition of calcium induced contraction; parameters: species or system Cavia porcellus
# Cavia porcellus [4] = species on record: Cavia porcellus; assay: Inotropic activity at L type calcium channel in guinea pig left atrium assessed as decrease in tension at 5 uM relative to control; assay type: tissue-based; parameters: scale not given: the % may be the effect or the level left; conditions: Cardiac atrium
# Cavia porcellus [5] = species on record: Cavia porcellus; assay: Chronotropic activity at L type calcium channel in guinea pig right atrium assessed as decrease in spontaneous beating at 10 uM relative to control; assay type: tissue-based; parameters: scale not given: the % may be the effect or the level left; conditions: Cardiac atrium
# Cavia porcellus [6] = species on record: Cavia porcellus; assay: Activity at L type calcium channel in K+ depolarized guinea pig aortic strip assessed as inhibition of calcium induced contraction at 100 uM; assay type: tissue-based; parameters: scale not given: the % may be the effect or the level left; conditions: Aorta
# Method in brief: (§2)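 Guinea-pig aortic strips depolarized with 80 mM K+. Drugs added cumulatively. Readout is percent inhibition of calcium-induced contraction, n = 5–6. Control versus treated values tested at each concentration by Student's t-test, P < 0.05.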
# [7] = Displacement of (+)-[5-methyl-3H][…] from L type calcium channel in guinea pig heart ventricles; parameters: species or system Cavia porcellus
# Method in brief: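 Guinea-pig ventricular membranes incubated with 0.5 nM (+)-[5-methyl-3H]PN200-110 and test compounds at 0.1–50 µM in a competitive radioligand assay. Ki and IC50 reported as mean ± S.E.M. Student's t-test, significance P < 0.001.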
# Cavia porcellus [8] = species on record: Cavia porcellus; assay: Chronotropic activity at L type calcium channel in guinea pig right atrium assessed as decrease in spontaneous beating at 5 uM relative to control; assay type: tissue-based; parameters: scale not given: the % may be the effect or the level left; conditions: Cardiac atrium
# Cavia porcellus [9] = species on record: Cavia porcellus; assay: Chronotropic activity at L type calcium channel in guinea pig right atrium assessed as decrease in spontaneous beating; assay type: tissue-based; conditions: Cardiac atrium; method in brief: as §1
# Cavia porcellus [10] = species on record: Cavia porcellus; assay: Inotropic activity at L type calcium channel in guinea pig left atrium assessed as decrease in tension at 100 uM relative to control; assay type: tissue-based; parameters: scale not given: the % may be the effect or the level left; conditions: Cardiac atrium
# Cavia porcellus [11] = species on record: Cavia porcellus; assay: Activity at L type calcium channel in K+ depolarized guinea pig aortic strip assessed as inhibition of calcium induced contraction at 10 uM; assay type: tissue-based; parameters: scale not given: the % may be the effect or the level left; conditions: Aorta; method in brief: as §2
# Cavia porcellus [12] = species on record: Cavia porcellus; assay: Activity at L type calcium channel in K+ depolarized guinea pig longitudinal smooth muscle assessed as inhibition of calcium induced contraction at 0.1 uM; parameters: scale not given: the % may be the effect or the level left
# Cavia porcellus [13] = species on record: Cavia porcellus; assay: Inotropic activity at L type calcium channel in guinea pig left atrium assessed as decrease in tension at 10 uM relative to control; assay type: tissue-based; parameters: scale not given: the % may be the effect or the level left; conditions: Cardiac atrium
# HEK293 [14] = assay: (§3) Displacement of (+)-[5-methyl-3H][…] from L type calcium channel Cav1.2b in rabbit expressed in HEK293 cells; assay type: cell-based; conditions: Oryctolagus cuniculus
# Method in brief: (§4)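 Intact HEK-293 cells transfected with rabbit Cav1.2a (α1C-a) or Cav1.2b (α1C-b) plasmid, labelled with (+)-[5-methyl-3H]PN200-110. Nonspecific binding about 10–20% of total. IC50 is mean ± S.E.M. of three independent experiments.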
# Cavia porcellus [15] = species on record: Cavia porcellus; assay: Chronotropic activity at L type calcium channel in guinea pig right atrium assessed as decrease in spontaneous beating at 1 uM relative to control; assay type: tissue-based; parameters: scale not given: the % may be the effect or the level left; conditions: Cardiac atrium
# Cavia porcellus [16] = species on record: Cavia porcellus; assay: Activity at L type calcium channel in K+ depolarized guinea pig aortic strip assessed as inhibition of calcium induced contraction at 5 uM; assay type: tissue-based; parameters: scale not given: the % may be the effect or the level left; conditions: Aorta; method in brief: as §2
# HEK293 [17] = assay: (§5) Displacement of (+)-[5-methyl-3H][…] from L type calcium channel Cav1.2a in rabbit expressed in HEK293 cells; assay type: cell-based; conditions: Oryctolagus cuniculus; method in brief: as §4
# Heart [18] = assay: Cardiovascular activity in perfused guinea pig heart assessed as change in atrioventricular conduction time at 10 uM by ECG; assay type: functional, Cavia porcellus
# Method in brief: (§6)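 Perfused guinea-pig heart. Percentage change from basal value at the highest concentration tested, 10 µM. Parameters: +(dP/dt)max, heart rate, coronary perfusion pressure, PR interval and QT interval from ECG.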
# Heart [19] = assay: Cardiovascular activity in perfused guinea pig heart assessed as change in heart rate at 10 uM by ECG; assay type: functional, Cavia porcellus; method in brief: as §6
# Heart [20] = assay: Cardiovascular activity in perfused guinea pig heart assessed as change in ventricular repolarization time at 10 uM by ECG; assay type: functional, Cavia porcellus; method in brief: as §6
# Heart [21] = assay: Cardiovascular activity in perfused guinea pig heart assessed as change in coronary perfusion pressure at 10 uM by ECG; assay type: functional, Cavia porcellus; method in brief: as §6
# Cavia porcellus [22] = species on record: Cavia porcellus; assay: Inotropic activity at L type calcium channel in guinea pig left atrium assessed as decrease in tension at 1 uM relative to control; assay type: tissue-based; parameters: scale not given: the % may be the effect or the level left; conditions: Cardiac atrium
# Heart [23] = assay: Cardiovascular activity in perfused guinea pig heart assessed as change in maximal rate of rise in left ventricular pressure at 10 uM by ECG; assay type: functional, Cavia porcellus; method in brief: as §6
# Cavia porcellus [24] = species on record: Cavia porcellus; assay: Activity at L type calcium channel in K+ depolarized guinea pig aortic strip assessed as inhibition of calcium induced contraction at 50 uM; assay type: tissue-based; parameters: scale not given: the % may be the effect or the level left; conditions: Aorta; method in brief: as §2
# Cavia porcellus [25] = species on record: Cavia porcellus; assay: Activity at L type calcium channel in K+ depolarized guinea pig longitudinal smooth muscle assessed as inhibition of calcium induced contraction at 10 uM; parameters: scale not given: the % may be the effect or the level left
# Cavia porcellus [26] = species on record: Cavia porcellus; assay: Chronotropic activity at L type calcium channel in guinea pig right atrium assessed as decrease in spontaneous beating at 50 uM relative to control; assay type: tissue-based; parameters: scale not given: the % may be the effect or the level left; conditions: Cardiac atrium
# Cavia porcellus [27] = species on record: Cavia porcellus; assay: Inotropic activity at L type calcium channel in guinea pig left atrium assessed as decrease in tension at 0.5 uM relative to control; assay type: tissue-based; parameters: scale not given: the % may be the effect or the level left; conditions: Cardiac atrium
# Heart [28] = assay: Cardiovascular activity in perfused guinea pig heart assessed as change in ventricular repolarization time at 10 nM by ECG; assay type: functional, Cavia porcellus
# Method in brief: (§7)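 Guinea-pig heart: values are % change from basal. Parameters are +(dP/dt)max, heart rate, coronary perfusion pressure, PR and QT intervals. Highest concentration tested 10 µM.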
# Cavia porcellus [29] = species on record: Cavia porcellus; assay: Chronotropic activity at L type calcium channel in guinea pig right atrium assessed as decrease in spontaneous beating at 0.1 uM relative to control; assay type: tissue-based; parameters: scale not given: the % may be the effect or the level left; conditions: Cardiac atrium
# Method in brief: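 Spontaneously beating guinea-pig right atrium: % decrease in rate vs control. Drugs added cumulatively at increasing concentrations, compared with control at each concentration (Student's t-test, P<0.05). Mean ± S.E.M.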
# Cavia porcellus [30] = species on record: Cavia porcellus; assay: Activity at L type calcium channel in K+ depolarized guinea pig longitudinal smooth muscle assessed as inhibition of calcium induced contraction at 5 nM; parameters: scale not given: the % may be the effect or the level left
# Heart [31] = assay: Cardiovascular activity in perfused guinea pig heart assessed as change in atrioventricular conduction time at 1 uM by ECG; assay type: functional, Cavia porcellus
# [32] = as §3; assay type: cell-based, Oryctolagus cuniculus; method in brief: as §4
# [33] = as §5; assay type: cell-based, Oryctolagus cuniculus; method in brief: as §4
# Cavia porcellus [34] = species on record: Cavia porcellus; assay: Activity at L type calcium channel in K+ depolarized guinea pig aortic strip assessed as inhibition of calcium induced contraction at 1 uM; assay type: tissue-based; parameters: scale not given: the % may be the effect or the level left; conditions: Aorta
# Method in brief: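 Guinea-pig aortic strips depolarized with K+ (80 mM); % inhibition of Ca2+-induced contraction vs control. Drugs added cumulatively, compared with control at each concentration (Student's t-test, P<0.05). Mean ± S.E.M.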
# Heart [35] = assay: Cardiovascular activity in perfused guinea pig heart assessed as change in coronary perfusion pressure at 1 uM by ECG; assay type: functional, Cavia porcellus; method in brief: as §7
# Heart [36] = assay: Cardiovascular activity in perfused guinea pig heart assessed as change in heart rate at 10 nM by ECG; assay type: functional, Cavia porcellus; method in brief: as §7
# Heart [37] = assay: Cardiovascular activity in perfused guinea pig heart assessed as change in maximal rate of rise in left ventricular pressure at 10 nM by ECG; assay type: functional, Cavia porcellus; method in brief: as §7
# Cavia porcellus [38] = species on record: Cavia porcellus; assay: Activity at L type calcium channel in K+ depolarized guinea pig longitudinal smooth muscle assessed as inhibition of calcium induced contraction at 0.5 uM; parameters: scale not given: the % may be the effect or the level left
structure (smiles),measurement,setting,value
COC(=O)C1=C(C)NC(C)=C(C(=O)OC)C1c1c(-c2ccccc2OC(F)(F)F)nc2sccn12,EC50,[1],75 nM
same,Activity,Cavia porcellus [2],81%
same,IC50,[3],1950 nM
same,Activity,Cavia porcellus [4],67%
same,Activity,Cavia porcellus [5],47%
same,Activity,Cavia porcellus [6],47%
same,Log Ki,[7],-6.8
COC(=O)C1=C(C)NC(C)=C(C(=O)OC)C1c1c(-c2cccc(OC)c2)nc2sccn12,Activity,Cavia porcellus [8],94%
same,EC50,[1],1900 nM
same,EC30,Cavia porcellus [9],550 nM
same,Activity,Cavia porcellus [10],90%
same,Activity,Cavia porcellus [11],48%
same,IC50,[3],83 nM
same,Activity,Cavia porcellus [12],51%
COC(=O)C1=C(C)NC(C)=C(C(=O)OC)C1c1c(C(F)(F)F)nc2sccn12,EC50,[1],71 nM
same,Activity,Cavia porcellus [13],90%
same,EC30,Cavia porcellus [9],570 nM
same,Activity,HEK293 [14],inactive
same,Activity,Cavia porcellus [15],54%
same,Activity,Cavia porcellus [16],34%
same,Activity,HEK293 [17],inactive
same,Log Ki,[7],-5.35
COC(=O)C1=C(C)NC(C)=C(C(=O)OC)C1c1c(Cl)nc2sc(C)cn12,Activity,Heart [18],61%
same,Activity,Heart [19],6%
same,EC50,[1],56 nM
same,Activity,Heart [20],-16%
same,Activity,Heart [21],14%
same,Activity,Cavia porcellus [22],63%
same,IC50,[3],2060 nM
same,Activity,Cavia porcellus [5],22%
same,Activity,Heart [23],-35%
same,Activity,Cavia porcellus [24],19%
same,Activity,Cavia porcellus [25],93%
same,Log Ki,[7],< -5
COC(=O)C1=C(C)NC(C)=C(C(=O)OC)C1c1c(C)nc2sc(C)cn12,Activity,Cavia porcellus [26],38%
same,Activity,Cavia porcellus [27],43%
same,Activity,Cavia porcellus [6],33%
COC(=O)C1=C(C)NC(C)=C(C(=O)OC)C1c1ccccc1[N+](=O)[O-] [NIFEDIPINE],Activity,Heart [28],37%
same,Activity,Cavia porcellus [29],85%
same,Activity,Cavia porcellus [30],70%
same,EC50,[1],260 nM
same,Activity,Cavia porcellus [13],97%
same,Activity,Heart [31],66%
same,EC30,Cavia porcellus [9],25 nM
same,IC50,[32],3.6 nM
same,IC50,[33],45 nM
same,Activity,Cavia porcellus [34],82%
same,Activity,Heart [35],-36%
same,Activity,Heart [36],-60%
same,Activity,Heart [37],-96%
same,Log Ki,[7],-8.83
COC(=O)C1=C(C)NC(C)=C(C(=O)OC)C1c1c(-c2cc(OC)cc(OC)c2)nc2sccn12,Activity,Cavia porcellus [8],90%
same,EC30,Cavia porcellus [9],860 nM
same,Activity,Cavia porcellus [10],26%
same,IC50,[32],1.45 nM
same,IC50,[3],55 nM
same,Activity,Cavia porcellus [16],40%
same,IC50,[33],265 nM
same,Activity,Cavia porcellus [38],89%
same,Log Ki,[7],-6.51

# Source: ChEMBL document CHEMBL1142303, “Imidazo[2,1-b]thiazole system: a scaffold endowing dihydropyridines with selective cardiodepressant activity” (J Med Chem, 2008)
